Assay: MTT cell toxicity assay
Assay type: cell-based
Conditions: human, HeLa cells
Outline: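 HeLa cells grown in DMEM with 10% heat-inactivated FBS and 1% penicillin/streptomycin, 5% CO2, 37 °C. Exponentially growing cells were seeded at 2–6 × 10^3 per well and left 24 h, then exposed to graded test compound concentrations for 48 h. MTT (5 mg/mL stock) was added for 2–4 h at 37 °C. Formazan was dissolved in DMSO and read at 492 nm. Mean ± SD, n = 3.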

Compound: NS(=O)(=O)NCCNc1nonc1C(=NO)Nc1ccc(F)c(Br)c1 [Epa, Epacadostat]
- IC50 at 48 h: > 40 µM

Reference: paper PMC7606109 (Acta Pharmaceutica Sinica. B, 2020)
